Screening results as filed in PubChem BioAssay.
In the library only some 1.5% were active in any assay of this set; here they are far more common.
MsrA inhibitor: inhibitors of bovine MsrA. inhibition, % at 15.5 µM. AID 651718. purified bovine MsrA, absorbance read-out. 360,000 tested, 0.75% active;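 further: 0% = vehicle wells with enzyme and 100% = reference inhibitor wells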
proCasp7 act: counter-screen: procaspase-7 (human) activation; P55210; recombinant procaspase-7, Ac-DEVD-pNA absorbance 405 nm; D23A/D198A/D206A triple mutant, cannot self-cleave; scale: DMSO 0, 5 µM enzyme 100; activation, % at 8.5 µM; 330,000 tested, 0.093% active; AID 463210;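 active means percent activation above the screen-wide mean plus 3 SD, cut at about 25% in these data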
Target sequence (P55210 whole entry D23A/D198A/D206A): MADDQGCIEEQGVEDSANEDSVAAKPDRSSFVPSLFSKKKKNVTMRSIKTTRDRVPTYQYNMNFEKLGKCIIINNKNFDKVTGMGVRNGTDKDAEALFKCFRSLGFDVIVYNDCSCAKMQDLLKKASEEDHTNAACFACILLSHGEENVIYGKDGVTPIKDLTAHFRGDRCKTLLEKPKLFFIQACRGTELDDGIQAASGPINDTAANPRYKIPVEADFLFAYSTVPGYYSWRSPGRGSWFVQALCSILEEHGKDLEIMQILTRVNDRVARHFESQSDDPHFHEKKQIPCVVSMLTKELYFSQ
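Assay system: Uncleavable procaspase-7 mutant enzyme; Input: 2 µM procaspase-7 mutant as dispensed; Also added: DEVD-pNA substrate; Medium: Zinc-free HEPES pH 7.4 with 300 mM NaCl, 0.01% Triton X-100; Timing: 1 h compound preincubation, 2 h substrate cleavage, 25 °C; Measured by: Epi-absorbance of released pNA at 405 nm, two timepoints.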
procasp3 activ: procaspase-3 (human) activation. activation, % at 8.5 µM. P42574. recombinant procaspase-3 D3A, Ac-DEVD-pNA absorbance 405 nm. 330,000 tested, 0.11% active;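 active means activation above the mean of all tested compounds plus 3 SD, cut at about 21% in these data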;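 further: 0% = DMSO alone and 100% = DMSO wells spiked with extra 5 µM PC-3 D3A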
Target sequence (P42574 whole entry D9A/D28A/D175A): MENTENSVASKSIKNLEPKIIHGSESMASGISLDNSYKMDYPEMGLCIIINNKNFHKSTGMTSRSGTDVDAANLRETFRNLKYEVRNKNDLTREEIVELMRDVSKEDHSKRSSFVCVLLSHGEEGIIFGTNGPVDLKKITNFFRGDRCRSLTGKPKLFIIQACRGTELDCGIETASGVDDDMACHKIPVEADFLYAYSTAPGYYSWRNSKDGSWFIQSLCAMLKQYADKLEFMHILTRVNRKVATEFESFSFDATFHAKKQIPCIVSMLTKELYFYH
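assay system = Procaspase-3 D3A mutant | signal = absorbance at 405 nm, 0 and 120 min | times = 1 h preincubation plus 2 h reaction at 25 °C | repeats = single replicate | read-out = % activation between DMSO and enzyme-spiked controls | medium = Zinc-free HEPES saline buffer with Triton X-100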
Tb MetRS inh: blocks T. brucei methionyl-tRNA synthetase activity; AID 624268; purified T. brucei MetRS, ATP depletion, Kinase-Glo luminescence; 360,000 tested, 0.4% active; inhibition, % at 11.9 µM;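 active means inhibition above a per-plate cutoff of the control wells' mean inhibition plus 3 SD, cut at about 5.5% in these data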;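 further: 0% = DMSO wells median and 100% = median of wells with control inhibitor compound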
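technique = Kinase-Glo luminescence, ATP depletion format | system = purified MetRS (methionyl-tRNA synthetase) enzyme from Trypanosoma brucei | timing = 15 min preincubation, 2 h reaction, all 25 °C | evaluation = percent inhibition versus plate control medians | dosing = single dose, 11.9 µM final nominal, 0.9% final DMSO | also added = substrates ATP, L-methionine and bulk Escherichia coli tRNA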
bovine MsrA act: activates bovine MsrA enzyme | purified bovine MsrA, absorbance read-out | activation, % at 10.6 µM | 360,000 tested, 0.3% active; in the data active means activation above about 7.5%;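 further: 0% = vehicle and 100% = reference activator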
MsrA inh confirm: confirmation of bovine MsrA inhibitors; shares compounds with MsrA inhibitor; purified bovine MsrA, absorbance read-out; inhibition, % at 15.5 µM; 2,300 tested, 41% active;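 further: coupled to thioredoxin reductase with NADPH and selenocystamine and DMSO as substrate; 0% = vehicle only and 100% = full effect of reference inhibitor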
Numbers without * were called inactive; · = not tested or not shown. Unless noted, no stated cut-off is given here; in the data, active means inhibition above about 4.5%; inactive means the rest.

SMILES | MsrA inhibitor | proCasp7 act | procasp3 activ | Tb MetRS inh | bovine MsrA act | MsrA inh confirm
CCOC(=O)c1[nH]c(C)c(C(=O)OCC)c1C | -1 | 7 | -1 | -1 | -3 | ·
CCOc1ccc2[nH]c(C(=O)N/N=C/c3ccc(OC)cc3)cc2c1 | 4 | · | · | -1 | -6 | ·
C=Cc1ccc(CC2(C)C(=O)Nc3ccc(-c4cccnc4)cc32)cc1 (centres undefined) | 13* | · | · | 0 | -3 | 6.3*
Cc1ccc(C(=O)N/N=C/c2nc3ccccc3n2C)cc1 | 2 | 0 | -3 | -1 | -5 | ·
CS/C(=C/[N+](=O)[O-])Nc1cccc2c1C(C)CC2(C)C (centres undefined) | 23* | -7 | 4 | 0 | -4 | 20*
CN(c1cccnc1)c1ccc(NC(=O)Cc2c[nH]c3ccccc23)cc1Br | 1 | · | · | · | · | ·
O=C1N/C(=N/O)S/C1=C/c1cccc([N+](=O)[O-])c1 | 3 | -2 | 0 | 1 | -4 | ·
CN1CCCCC(NC(=O)CCCl)C1=O (centres undefined) | 1 | · | · | · | · | ·
O=C(N/C(=C\c1ccc(Br)cc1)c1nc2ccccc2[nH]1)c1ccco1 | 6.5* | 0 | 0 | 0 | -14 | 4
CCOC(=O)CN1CCCc2nc(C)c(C)cc21 | 0 | · | · | · | · | ·
O=C(O)Cc1sc(Nc2ccccc2)nc1-c1cccs1 | 4.9* | -26 | -11 | -1 | -7 | 0
CC(=O)c1cnc2sccn2c1=O | 6.2* | 18 | -1 | 0 | -2 | 2
Cc1ccc(C)c(Nc2nc3ccccc3n3cnnc23)c1 | 11* | 8 | -1 | 0 | -3 | 6.7*
O=C(COC(=O)c1cc(S(=O)(=O)NCc2ccccc2)ccc1O)c1cc2ccccc2o1 | 4.8* | -3 | 3 | 0 | -3 | 3
Cn1nc(C(C)(C)C)cc1C(=O)NCC1CCN(C(=O)C(=O)c2cc3ccccc3o2)CC1 | 1 | · | · | · | · | ·
CCOc1ccc(N/C=C/C(=O)c2ccc(OC)c(OC)c2)cc1 | 2 | 4 | -1 | 0 | -3 | ·
COc1ccc(C(=O)C(=NNc2ccccc2)c2ccc(OC)cc2)cc1 | 2 | · | · | 0 | -6 | ·
O=C(NCCN1CCOCC1)c1ccc(=O)oc1 | 5.4* | 2 | 2 | 0 | -6 | 4
CCN(CC)c1ccc(/C=N/NC(=O)Cc2ccc(OC)c(OC)c2)cc1 | 5.2* | 8 | 3 | 0 | -7 | 2
O=C(O)CCC(=O)Nc1ccc(/C=C/C(=O)C2CC2)cc1 | 7.3* | 10 | 0 | -1 | -6 | 3
CCn1c(=N)c(S(=O)(=O)c2ccccc2)cc2c(=O)n3ccccc3nc21 | 0 | -28 | -26 | 0 | -4 | ·
Cc1cccc(C)c1NC(=O)C(c1cccc2ccccc12)n1c(=O)c(-c2cc3ccccc3[nH]2)nc2ccccc21 (centres undefined) | 0 | · | · | 0 | · | ·
C#Cc1cccc(Nc2nc(NCc3ccccc3OC)nc3ccsc23)c1 | 18* | · | · | 0 | -2 | 11*
COc1ccc(NC(=O)/C=C/c2ccco2)cn1 | 4.9* | -2 | 1 | 0 | -6 | 2
Cc1ccc(OCC(=O)N[C@@H](C)c2nnc3ccccn23)cc1C | 2 | 6 | 4 | 0 | -1 | ·
SMILES | MsrA inhibitor | proCasp7 act | procasp3 activ | Tb MetRS inh | bovine MsrA act | MsrA inh confirm
CC(C)Cn1cnc2c(Sc3c([N+](=O)[O-])ncn3C)nc(N)nc21 | 7.7* | · | · | 0 | -2 | 4
COc1cc(CC(=O)Nc2sc3c(c2C(N)=O)CCCC3)cc(OC)c1OC | 2 | 3 | 3 | 0 | -2 | ·
Cc1cc(C)c(S(=O)(=O)c2cccc(Cl)c2)c(Cl)n1 | 0 | 9 | -1 | -1 | -11 | ·
Nc1ccc(-c2nc3ncccc3o2)cc1 | 6.9* | 7 | -2 | 0 | -6 | 4.6*
CCN(CC)c1ccc(/C=N/NC(=O)C2CC2)cc1 | 5.8* | -3 | -2 | 0 | -5 | 5.5*
CCCCCc1c(-c2cccc(OC)c2)ncn1CCc1ccccc1OC | 21* | · | · | -1 | -2 | 18*
COCCCn1cnn2c(=O)c3ccccc3nc2c1=O | 1 | · | · | · | · | ·
COc1ccc(/C=C(/NC(=O)c2ccco2)C(=O)Nc2ccc(C(=O)O)cc2)cc1 | 6.2* | -2 | 2 | 0 | -1 | 2
O=C(N[C@H](C(=O)N1CCC[C@H]1C(=O)NCCc1ccccc1Cl)c1ccccc1)c1ccc(Cl)cc1Cl | -1 | · | · | · | · | ·
C/C(=N\Nc1ccc(S(N)(=O)=O)cc1[N+](=O)[O-])c1ccco1 | 9.2* | -1 | -3 | 0 | -7 | 5.4*
CCNc1nc(NCC)nc(N/N=C/c2ccc(O)c(O)c2)n1 | 2 | -3 | 0 | 0 | -5 | ·
COC(=O)[C@]12C[C@H](CC(=O)NCCC(C)C)C(=O)N(CCC3=CCCCC3)C1=C[C@H](C(C)(C)C)O[C@@H]2C | 0 | · | · | · | · | ·
Cc1c(NC(=O)C(C)NCC2CCCO2)c(=O)n(-c2ccccc2)n1C (centres undefined) | -1 | 0 | 5 | 0 | -4 | ·
Cc1ncc(CO)c(/C=N/Nc2cccc(Cl)n2)c1O | 9.4* | 1 | 9 | 0 | 2 | 3
CN(CC(=O)Nc1ccc(Cl)c(C(F)(F)F)c1)C(=O)CCNC(=O)c1ccco1 | 0 | 10 | 9 | 1 | -2 | ·
Cn1cc(/C=C(\NC(=O)c2ccccc2)C(=O)N2CCOCC2)c2ccccc21 | 5.7* | -1 | 3 | 0 | -5 | 3
N#C/C(=C\c1cccs1)C(=O)NCc1cccnc1 | 5.5* | -3 | -1 | -1 | -9 | 4
Cc1[nH]nc2c1C(c1cccc(C(F)(F)F)c1)NC2=O (centres undefined) | 0 | · | · | · | · | ·
CCc1cc(C(=O)O)c(NC(=O)/C=C/c2ccc(OC)c(OC)c2)s1 | 5.6* | 0 | -3 | 0 | -6 | 4.9*
COc1cc2c(cc1OC)-c1cc(NC3CCCCCC3)nc(=O)n1CC2 | 1 | 4 | -8 | -1 | -7 | ·
O=C(N/N=C/c1sc(=O)n(-c2ccccc2)c1Cl)c1ccncc1 | 7.5* | 5 | 3 | -1 | -1 | 4.8*
Cn1c(/C(C#N)=C/Nc2ccccn2)nc2ccccc21 | 6.8* | -17 | -2 | -1 | -8 | 3
Cc1ccccc1CNc1ncnc2cc(Cl)ccc12 | 1 | 5 | 8 | 1 | -1 | ·
Cc1ccc(C(=O)N(C)[C@H]2C[C@H]3c4[nH]c5c(-c6ccccc6)cccc5c4CCN3C(=O)[C@H]2[C@H](C)O)cc1 | 0 | · | · | · | · | ·
NS(=O)(=O)c1ccc(N/N=C/c2ccccn2)c([N+](=O)[O-])c1 | 5.9* | -1 | -11 | -1 | -13 | 4
